In ChEMBL document CHEMBL1126929, “Syntheses of 2,5- and 2,6-difluoronorepinephrine, 2,5-difluoroepinephrine, and 2,6-difluorophenylephrine: effect of disubstitution with fluorine on adrenergic activity” (J Med Chem, 1993):

Experiments:
[1] = molecular target: Beta-1 adrenergic receptor (Rattus norvegicus, UniProt P18090); test: Displacement of [3H]dihydroalprenolol from adrenergic beta 1 receptor of rat cerebral cortical membranes; assay type: cell membranes, Membrane
[2] = species on record: Cavia porcellus; test: Effective concentration for stimulation of [3H]phosphoinositide formation in guinea pig synaptoneurosomes expressing alpha-1 receptor; assay type: functional
Outline: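 α1 agonism was read as stimulation of [³H]phosphoinositol formation in guinea pig synaptoneurosomes. EC50 is given as a mean. Efficacy is expressed relative to the parent amine set at 100.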

[3] = molecular target: Beta-2 adrenergic receptor (Rattus norvegicus, UniProt P10608); test: Binding affinity against adrenergic beta 2 receptor versus 1 nM [3H]dihydroalprenolol in rat […] cerebellar membranes; assay type: cell membranes, Cerebellum, Membrane
Sequence of Beta-2 adrenergic receptor (P10608 whole entry): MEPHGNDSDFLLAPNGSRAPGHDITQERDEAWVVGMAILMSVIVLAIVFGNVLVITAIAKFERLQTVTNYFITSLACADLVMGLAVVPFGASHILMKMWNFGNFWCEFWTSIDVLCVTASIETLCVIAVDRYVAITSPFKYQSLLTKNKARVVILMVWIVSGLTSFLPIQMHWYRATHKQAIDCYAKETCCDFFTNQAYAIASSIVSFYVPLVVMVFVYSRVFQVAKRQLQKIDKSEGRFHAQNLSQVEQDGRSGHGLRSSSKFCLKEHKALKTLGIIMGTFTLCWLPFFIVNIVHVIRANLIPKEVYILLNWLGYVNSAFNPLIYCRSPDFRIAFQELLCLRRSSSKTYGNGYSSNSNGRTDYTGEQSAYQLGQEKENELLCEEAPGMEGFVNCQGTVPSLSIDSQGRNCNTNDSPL

[4] = molecular target: T1, Adrenergic receptor alpha-1 (Rattus norvegicus, UniProt P15823+P23944+P43140); test: Displacement of [3H]WB-4101 from adrenergic alpha 1 receptor of rat cerebral cortical membranes; assay type: cell membranes, Membrane
T1 sequence (P15823 whole entry): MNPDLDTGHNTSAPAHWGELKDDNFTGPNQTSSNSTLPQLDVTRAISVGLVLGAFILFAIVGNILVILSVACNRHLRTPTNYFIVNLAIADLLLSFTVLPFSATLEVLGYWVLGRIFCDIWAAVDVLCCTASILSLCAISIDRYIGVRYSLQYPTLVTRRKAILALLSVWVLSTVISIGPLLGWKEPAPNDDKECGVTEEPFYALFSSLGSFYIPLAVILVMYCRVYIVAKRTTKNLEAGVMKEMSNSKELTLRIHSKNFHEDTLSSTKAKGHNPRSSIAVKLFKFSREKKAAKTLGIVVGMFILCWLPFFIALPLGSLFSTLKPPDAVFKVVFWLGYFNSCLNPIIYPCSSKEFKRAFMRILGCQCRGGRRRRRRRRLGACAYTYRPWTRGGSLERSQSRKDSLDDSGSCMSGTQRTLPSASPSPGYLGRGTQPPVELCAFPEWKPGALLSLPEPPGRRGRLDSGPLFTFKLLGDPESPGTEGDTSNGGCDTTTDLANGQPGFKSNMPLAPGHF
T1 sequence (P23944 whole entry): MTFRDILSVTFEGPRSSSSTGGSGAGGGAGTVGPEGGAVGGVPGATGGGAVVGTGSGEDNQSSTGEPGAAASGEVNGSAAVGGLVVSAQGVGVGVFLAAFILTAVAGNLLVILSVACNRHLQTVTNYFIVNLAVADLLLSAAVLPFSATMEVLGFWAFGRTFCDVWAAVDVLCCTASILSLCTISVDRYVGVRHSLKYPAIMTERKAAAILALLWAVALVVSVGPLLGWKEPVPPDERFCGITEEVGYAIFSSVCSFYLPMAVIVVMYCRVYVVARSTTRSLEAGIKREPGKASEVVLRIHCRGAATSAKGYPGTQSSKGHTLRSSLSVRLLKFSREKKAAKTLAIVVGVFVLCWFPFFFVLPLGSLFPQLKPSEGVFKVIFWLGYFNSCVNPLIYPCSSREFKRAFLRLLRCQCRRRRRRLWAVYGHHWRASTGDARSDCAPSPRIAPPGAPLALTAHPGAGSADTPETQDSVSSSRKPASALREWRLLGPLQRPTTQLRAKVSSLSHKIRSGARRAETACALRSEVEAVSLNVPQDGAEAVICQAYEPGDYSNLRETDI
T1 sequence (P43140 whole entry): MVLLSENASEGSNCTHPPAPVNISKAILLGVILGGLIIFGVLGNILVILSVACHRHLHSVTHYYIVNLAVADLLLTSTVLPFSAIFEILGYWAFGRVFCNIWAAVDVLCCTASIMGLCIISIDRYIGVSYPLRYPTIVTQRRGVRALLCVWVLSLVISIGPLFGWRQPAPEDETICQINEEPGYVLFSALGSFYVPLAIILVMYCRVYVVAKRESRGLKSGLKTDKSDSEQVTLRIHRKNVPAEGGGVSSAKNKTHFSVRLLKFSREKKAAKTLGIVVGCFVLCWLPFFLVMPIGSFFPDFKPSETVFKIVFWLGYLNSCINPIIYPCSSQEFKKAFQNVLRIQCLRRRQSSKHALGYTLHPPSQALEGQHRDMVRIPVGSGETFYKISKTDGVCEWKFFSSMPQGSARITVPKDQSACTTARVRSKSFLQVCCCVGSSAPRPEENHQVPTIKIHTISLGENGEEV

[5] = molecular target: T2, Adrenergic receptor alpha-2 (Rattus norvegicus, UniProt P22086+P19328+P22909); test: Displacement of [3H]clonidine from adrenergic alpha 2 receptor of rat cerebral cortical membranes; assay type: cell membranes, Membrane
T2 sequence (P22086 whole entry): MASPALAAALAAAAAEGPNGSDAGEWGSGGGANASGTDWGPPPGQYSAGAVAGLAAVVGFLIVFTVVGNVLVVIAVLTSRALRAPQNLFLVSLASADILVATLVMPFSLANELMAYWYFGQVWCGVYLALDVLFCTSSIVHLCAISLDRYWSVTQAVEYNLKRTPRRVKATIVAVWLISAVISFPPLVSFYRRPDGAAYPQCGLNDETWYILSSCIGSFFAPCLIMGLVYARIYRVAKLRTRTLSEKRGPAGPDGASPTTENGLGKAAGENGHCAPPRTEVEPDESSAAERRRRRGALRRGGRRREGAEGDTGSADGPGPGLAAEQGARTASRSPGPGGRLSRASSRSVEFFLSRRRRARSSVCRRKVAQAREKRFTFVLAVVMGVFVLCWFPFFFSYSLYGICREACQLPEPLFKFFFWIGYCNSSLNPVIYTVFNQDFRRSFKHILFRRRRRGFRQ
T2 sequence (P19328 whole entry): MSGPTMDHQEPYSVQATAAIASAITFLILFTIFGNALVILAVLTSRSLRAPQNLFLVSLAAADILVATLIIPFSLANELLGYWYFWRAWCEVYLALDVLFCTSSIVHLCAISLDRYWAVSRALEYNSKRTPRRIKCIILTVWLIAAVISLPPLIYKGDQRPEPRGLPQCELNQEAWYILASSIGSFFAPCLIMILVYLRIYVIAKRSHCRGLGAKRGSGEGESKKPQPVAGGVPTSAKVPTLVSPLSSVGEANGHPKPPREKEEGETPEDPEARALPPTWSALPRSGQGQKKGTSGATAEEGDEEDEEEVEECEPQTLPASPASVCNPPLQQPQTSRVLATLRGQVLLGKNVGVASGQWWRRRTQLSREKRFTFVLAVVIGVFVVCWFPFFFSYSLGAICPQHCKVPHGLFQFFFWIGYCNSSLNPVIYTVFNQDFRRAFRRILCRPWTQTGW
T2 sequence (P22909 whole entry): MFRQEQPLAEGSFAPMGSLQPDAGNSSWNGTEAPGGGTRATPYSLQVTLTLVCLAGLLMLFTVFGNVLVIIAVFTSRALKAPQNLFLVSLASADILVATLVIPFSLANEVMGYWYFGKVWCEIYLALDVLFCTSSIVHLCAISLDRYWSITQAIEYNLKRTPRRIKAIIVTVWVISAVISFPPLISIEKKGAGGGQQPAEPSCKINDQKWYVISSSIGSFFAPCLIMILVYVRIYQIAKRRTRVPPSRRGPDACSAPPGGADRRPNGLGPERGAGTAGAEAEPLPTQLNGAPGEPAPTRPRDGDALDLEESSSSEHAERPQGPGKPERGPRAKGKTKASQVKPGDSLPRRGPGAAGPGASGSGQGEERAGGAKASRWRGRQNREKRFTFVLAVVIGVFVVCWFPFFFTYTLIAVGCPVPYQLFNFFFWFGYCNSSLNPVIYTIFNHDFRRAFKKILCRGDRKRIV

[6] = molecular target: Adrenergic receptor beta (Rattus norvegicus, UniProt P18090+P10608+P26255); test: Stimulation of cyclic AMP accumulation in C6 glioma cells expressing adrenergic beta receptor; assay type: functional, cell-based
Outline: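 β agonism was read as stimulation of cyclic AMP accumulation in rat C6 glioma cells. EC50 is given as a mean. Efficacy is expressed relative to the parent amine set at 100.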

Sequence of Beta-1 adrenergic receptor (P18090 whole entry): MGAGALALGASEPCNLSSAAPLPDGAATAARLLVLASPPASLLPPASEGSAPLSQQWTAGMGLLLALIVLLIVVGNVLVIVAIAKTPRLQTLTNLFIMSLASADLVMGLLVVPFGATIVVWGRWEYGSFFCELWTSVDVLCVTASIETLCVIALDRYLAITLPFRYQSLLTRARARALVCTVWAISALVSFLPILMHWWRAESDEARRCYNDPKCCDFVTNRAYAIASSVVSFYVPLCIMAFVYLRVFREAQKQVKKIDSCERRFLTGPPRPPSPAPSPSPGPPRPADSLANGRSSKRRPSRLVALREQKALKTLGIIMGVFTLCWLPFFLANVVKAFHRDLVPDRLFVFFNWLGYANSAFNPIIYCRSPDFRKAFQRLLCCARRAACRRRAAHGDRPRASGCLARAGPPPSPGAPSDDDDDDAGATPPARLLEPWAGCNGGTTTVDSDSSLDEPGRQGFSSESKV

For `CNC[C@H](O)c1ccc(O)c(O)c1` [EPINEPHRINE], the Ki [1] was 1.2 µM.
`CNC[C@H](O)c1cccc(O)c1` [PHENYLEPHRINE] showed an EC50 [2] of 6 µM.
With `CNCC(O)c1cc(F)c(O)c(O)c1F` (stereo not given) the Ki [1] was 2.3 µM, the Ki [3] was 0.71 µM and the Ki [4] was 39 µM. For the same molecule, the EC50 [2] was 2.6 µM and the Ki [5] was 1.2 µM.
With `CNCC(O)c1cc(O)c(O)cc1F` (stereo not given) the Ki [1] was 63 µM, the Ki [5] was 0.009 µM and the EC50 [6] was greater than 1.5 µM.
For `NCC(O)c1ccc(O)c(O)c1F` (stereo not given), the Ki [4] was 23 µM, the EC50 [2] was greater than 180 µM and the Ki [5] was 2.1 µM.
`CNCC(O)c1ccc(F)c(O)c1` (stereo not given) gave an EC50 [2] of 16 µM.
`CNCC(O)c1cccc(O)c1F` (stereo not given) gave a Ki [1] of 4 µM, a Ki [4] of 17 µM and an EC50 [2] of 80 µM. The Ki [5] was 1.2 µM.
In the case of `CNCC(O)c1cc(O)ccc1F` (stereo not given), the Ki [1] is reported as 180 µM, the Ki [4] is reported as 2.1 µM and the EC50 [2] is reported as 8 µM. For the same molecule, the Ki [5] was 0.23 µM.
`NCC(O)c1cc(F)c(O)c(O)c1F` (stereo not given) gave a Ki [1] of 5.6 µM, a Ki [4] of 24 µM and an EC50 [2] of 83 µM. The Ki [5] was 3.5 µM.
Molecule `NCC(O)c1cc(O)c(O)c(F)c1` (stereo not given) has a Ki [1] of 1.5 µM, a Ki [3] of 5.5 µM and a Ki [4] of 2.3 µM. For the same molecule, the Ki [5] was 0.15 µM.
Work on `NCC(O)c1cc(O)c(O)cc1F` (stereo not given) yielded an EC50 [2] of 4.2 µM.
`NCC(O)c1c(F)cc(O)c(O)c1F` (stereo not given) gave a Ki [1] greater than 50 µM, an EC50 [2] greater than 100 µM and a Ki [5] of 0.75 µM. For the same molecule, the EC50 [6] was greater than 100 µM.
`CNCC(O)c1c(F)ccc(O)c1F` (stereo not given) gave a Ki [1] of 81 µM, a Ki [4] of 17 µM and an EC50 [2] of 4.3 µM. It also gave a Ki [5] of 0.94 µM.
With `CNCC(O)c1ccc(O)c(O)c1F` (stereo not given) the Ki [5] was 0.066 µM.
